Results on 21 compounds are retold here after ChEMBL document CHEMBL4354863, “Discovery of Novel Allosteric Inhibitors of Deoxyhypusine Synthase” (J Med Chem, 2020).

The first assay concerns the target T1, Deoxyhypusine synthase (Homo sapiens, UniProt P49366).
T1 sequence (P49366 whole entry): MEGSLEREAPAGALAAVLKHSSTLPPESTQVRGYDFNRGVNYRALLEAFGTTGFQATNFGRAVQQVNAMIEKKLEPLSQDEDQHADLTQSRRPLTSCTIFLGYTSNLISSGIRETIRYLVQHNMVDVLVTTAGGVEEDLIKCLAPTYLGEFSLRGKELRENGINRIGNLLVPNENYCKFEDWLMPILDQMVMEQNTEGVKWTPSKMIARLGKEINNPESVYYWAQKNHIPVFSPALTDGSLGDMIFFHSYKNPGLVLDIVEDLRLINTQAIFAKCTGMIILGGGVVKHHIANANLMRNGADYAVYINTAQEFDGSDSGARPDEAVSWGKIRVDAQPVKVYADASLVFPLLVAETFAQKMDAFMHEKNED
The assay is described as follows: Inhibition of human N-terminal His6-tagged TEV protease site linked DHPS expressed in Escherichia coli BL21 (DE3) assessed as reduction in radiolabelled amino-butylidene incorporation in eIF5A using [3H]Spermidine trichloride as substrate after 90 to 120 mins in presence of eIF5A and 14 uM NAD+ by Topcount scintillation counting method. The gist of the method:
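Reaction run 120 min at room temperature, quenched with GC-7, and bound to streptavidin plates for 90–120 min. Plates washed and scintillation-counted. IC50 with 95% CI from nonlinear regression of percent inhibition.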
One may read the IC50 as the point on the concentration scale where inhibition reaches its midpoint. For `N=C(N)NCCCCCCCN`, the IC50 came to 0.14 µM.

On to `O=C(Nc1cccc2[nH]ccc12)c1ccc2ccccc2c1`, for which the IC50 is > 100 µM.

`CC(C)(C)c1ccc(S(=O)(=O)Nc2cccc3[nH]ccc23)cc1`: the IC50 was > 100 µM.

Take `O=C(Nc1cccc2[nH]ccc12)c1cc2ccccc2o1`: the IC50 was > 100 µM.

In the case of `NC(=O)c1ccc2cc(C(=O)Nc3cccc4[nH]ccc34)sc2c1`, the half-maximal inhibitory concentration (IC50) stood at 11 µM.

`N#Cc1ccc2cc(C(=O)Nc3cccc4[nH]ccc34)sc2c1`: the IC50 turned out to be 0.43 µM.

For `CC(C)(C)c1ccc(NC(=O)c2cccc3[nH]ccc23)cc1`, the IC50 turned out to be 99 µM.

As to `CC(C)(C)c1ccc(C(=O)Nc2cccc3[nH]ccc23)cc1`, the IC50 was 0.84 µM.

Regarding `CC(C)(C)c1ccc(C(=O)Nc2cccc3c2CCN3)cc1`, the IC50 was > 100 µM.

On to `CC(C)(C)c1ccc(C(=O)Nc2cccc3cn[nH]c23)cc1`, for which the IC50 is > 100 µM.

On to `O=C(Nc1cccc2[nH]ccc12)c1cc2ccc(Cl)cc2s1`, for which the IC50 is 0.12 µM.

Regarding `O=C(Nc1cccc2[nH]ccc12)c1cc2ccccc2s1`, the IC50 came out at 2.3 µM.

Take `O=C(Nc1cccc2[nH]ccc12)c1cc2cccc(Br)c2s1`: the IC50 was > 100 µM.

As to `O=C(Nc1cccc2[nH]ccc12)c1ccccc1`, the 50% inhibitory concentration (IC50) was > 100 µM.

As to `O=C(Nc1cccc2[nH]ccc12)c1cc2cc(Br)ccc2s1`, the half-maximal inhibitory concentration (IC50) was > 100 µM.

For the compound `O=C(Nc1cccc2[nH]ccc12)c1cc2ccc(I)cc2s1`, the IC50 was determined as 0.092 µM.

For `CC(C)(C)c1ccc(NC(=O)Nc2cccc3[nH]ccc23)cc1`, the IC50 is > 100 µM.

Regarding `O=C(Nc1cccc2[nH]ccc12)c1cc2ccc(Br)cc2s1`, the IC50 amounted to 0.062 µM.

`CC(C)(C)c1ccc(C(=O)Nc2cccc3[nH]ncc23)cc1`: the IC50 worked out at 22 µM.

With `CC(C)(C)c1ccc(C(=O)Nc2cccc3c2CC(=O)N3)cc1`, the IC50 was 42 µM.

As for `CC(C)(C)c1ccc2cc(C(=O)Nc3cccc4[nH]ccc34)sc2c1`, the 50% inhibitory concentration (IC50) was 5.4 µM.

For another assay, the target named is T1, Deoxyhypusine synthase. The assay is described as follows: Competitive inhibition of human N-terminal His6-tagged TEV protease site linked DHPS expressed in Escherichia coli BL21 (DE3) assessed as reduction in radiolabelled amino-butylidene incorporation in eIF5A using 2 uM of [3H]Spermidine trichloride as substrate after 90 to 120 mins in presence of eIF5A and 250 uM NAD+ by Topcount scintillation counting method. Put shortly: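 Human DHPS (His-tagged, tag removed with TEV, purified by Ni-affinity and size exclusion), 24 nM, with 1 µM eIF5A, 2 µM [³H]-spermidine (38.5 Ci/mmol) and 250 µM NAD⁺ (×18 Km). Reaction run 120 min at room temperature, stopped with GC-7, and captured on streptavidin plates for 90–120 min. Plates washed with PBS and counted by scintillation. IC50 from nonlinear regression of percent inhibition.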
In the case of `N=C(N)NCCCCCCCN`, the IC50 turned out to be 0.5 µM.

As for `CC(C)(C)c1ccc(C(=O)Nc2cccc3[nH]ccc23)cc1`, the IC50 turned out to be 38 µM.

In the case of `O=C(Nc1cccc2[nH]ccc12)c1cc2ccc(Br)cc2s1`, the concentration for half-maximal inhibition (IC50) was 56 µM.

The next assay has as its target T1, Deoxyhypusine synthase. The assay is described as follows: Competitive inhibition of human N-terminal His6-tagged TEV protease site linked DHPS expressed in Escherichia coli BL21 (DE3) assessed as reduction in radiolabelled amino-butylidene incorporation in eIF5A using 100 uM of [3H]Spermidine trichloride as substrate after 90 to 120 mins in presence of eIF5A and 14 uM NAD+ by Topcount scintillation counting method. The gist of the method: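 Human DHPS expressed in E. coli, Ni-affinity purified, His-tag removed by TEV protease, then size-exclusion purified; 24 nM enzyme. Run with 1 µM eIF5A, 14 µM NAD+, 100 µM [3H]-spermidine (high-spermidine condition), 1 mM DTT, 50 mM Tris-HCl pH 8.0, 120 min at room temperature. Stopped with GC-7, captured on streptavidin plates, PBS-washed, scintillation counted. IC50 from nonlinear regression, 95% CI.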
For `O=C(Nc1cccc2[nH]ccc12)c1cc2ccc(Br)cc2s1`, the IC50 is 6.9 µM.
